Measured values of several laboratories.
Target: Serine/threonine-protein kinase MARK1 (MARK1, Homo sapiens, UniProt Q9P0L2)

Structure (SMILES) | effect on | method | concentration | remaining binding [%]
N[C@@H]1CCN(c2nccc(-c3cnn4ncccc34)n2)C1 | binding |  | 1 µM | 100
O=c1nc(-c2ccccn2)sc2ccccc12 | binding | competition with immobilised ligand | 1 µM | 100
O=C(NCCCN1CCOCC1)c1ccc(Nc2nccc(-c3cc4ccccc4s3)n2)cc1 | binding | competition with immobilised ligand | 1 µM | 66
Cn1cc(Cl)c2c(Oc3c(F)cc(Nc4cc(Cl)nc(N)n4)cc3F)ccnc21 | cell-free assay | competition with immobilised ligand | 0.1 µM | 100
FC(F)(F)Oc1cccc(-c2cnc3ccc(-c4ccncc4)nn23)c1 | cell-free assay | competition with immobilised ligand | 5 µM | 79
O=C(Nc1c[nH]nc1C(=O)NC1CCNCC1)c1cc(F)cc(F)c1 | binding | competition with immobilised ligand | 1 µM | 100
CN(C)c1ncc(F)c(-c2cnn3ncccc23)n1 | binding |  | 1 µM | 100
COc1cnc(Nc2cccc(S(N)(=O)=O)c2)nc1N1CCN(c2ccccc2)C(=O)C1 | binding | competition with immobilised ligand | 1 µM | 95
F[C@@H]1CCN(c2nccc(-c3cnn4ncccc34)n2)C1 | binding |  | 1 µM | 100
c1cncc(-c2cccc(Nc3nccc(NC4CCCCC4)n3)c2)c1 | binding | competition with immobilised ligand | 10 µM | 90
CC1CCCN1c1nccc(-c2cnn3ncccc23)n1 (stereo not shown) | binding |  | 1 µM | 100
Cc1nc(Cc2cccc(C(F)(F)F)c2)sc1-c1ccc(C(N)=O)nc1 | cell-free assay | competition with immobilised ligand | 1 µM | 90
CNC(=O)[C@@H]1CC[C@@H](n2c(-c3ccc4cnccc4c3)nc3ccc(C(=O)NCc4cccc(C(N)=O)c4)cc32)C1 | binding | competition with immobilised ligand | 1 µM | 94
O=C(NCCCN1CCOCC1)c1ccc(Nc2ncc(Cl)c(-c3ccc(Cl)s3)n2)cc1 | binding | competition with immobilised ligand | 1 µM | 25
Cc1cc(NC(=O)c2cccc(S(F)(F)(F)(F)F)c2)cc(-n2ccn3nc(-c4cccnc4)cc23)c1 | cell-free assay | competition with immobilised ligand | 1 µM | 100
COc1ccnn2ncc(-c3ccnc(N(C)C)n3)c12 | binding |  | 1 µM | 97
CN(C)C(=O)Cn1cc(-c2nc([C@@](C)(c3ccc(-c4cnc(N)nc4)cc3)C3CC3)no2)cn1 | cell-free assay | competition with immobilised ligand | 1 µM | 92
C[C@@H]1CCN(c2nccc(-c3cnn4ncccc34)n2)C1 | binding |  | 1 µM | 100
COCCOc1nc(-c2ccc(Cl)nc2)nc2c1CN(C(=O)c1ncn3ccccc13)CC2 | cell-free assay | competition with immobilised ligand | 0.1 µM | 100
CN(CCCC(F)(F)F)c1nccc(-c2cnn3ncccc23)n1 | binding |  | 1 µM | 100
CNC(=O)Nc1ccc2c(c1)CC[C@@]21OC(=O)N(CC(=O)N(Cc2ccc(F)cc2)[C@@H](C)C(F)(F)F)C1=O | cell-free assay | competition with immobilised ligand | 1 µM | 89
Cc1cnc(Nc2ccc(C(=O)N3CCC(N4CCCC4)CC3)cc2)nc1-c1cc2ccccc2s1 | binding | competition with immobilised ligand | 1 µM | 22
